# Experimental data from ChEMBL document CHEMBL4138219, “Pyrano[3,2-a]carbazole alkaloids as effective agents against ischemic stroke in vitro and in vivo” (Eur J Med Chem, 2018).
# Active and inactive are the calls of the source. No cut-off for these calls is given here.
# What was measured:
# [1] = Plasma concentration in Sprague-Dawley rat at 40 mg/kg administered via oral gavage measured at 24 hrs by LC-MS/MS method; format: ADME, organism-based
# In short: (§1)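 For the time-course, male SD rats (260–280 g) received a single 40 mg/kg oral gavage dose and were killed at 0.083, 0.25, 0.5, 1, 2, 4, 6, 8, 12 and 24 h (n = 3 each). Plasma and brain homogenate (three volumes of saline) were protein-precipitated, centrifuged, and analyzed by validated LC-MS/MS. Results are given as mean ± SD.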
# [2] = Plasma concentration in Sprague-Dawley rat at 40 mg/kg administered via oral gavage measured at 1 hr by LC-MS/MS method; format: ADME, organism-based; in short: as §1
# Rattus norvegicus [3] = assay: Reversal of middle cerebral artery occlusion and reperfusion-induced death in Sprague-Dawley rat assessed as survival rate at 80 mg/kg administered via oral gavage as qd for 7 days measured on day 7 post reperfusion (reference value: 50%); format: functional
# Rattus norvegicus [4] = assay: Reversal of middle cerebral artery occlusion and reperfusion-induced decrease in body weight in Sprague-Dawley rat assessed as body weight at 20 mg/kg administered via oral gavage as qd for 7 days measured on day 7 post reperfusion (reference value: 82%); format: functional; parameters: scale not given: the % may be the effect or the level left
# [5] = Cmax in Sprague-Dawley rat brain at 40 mg/kg administered via oral gavage by LC-MS/MS method; format: ADME, organism-based; parameters: dose 40 mg/kg, route oral
# [6] = Tmax in Sprague-Dawley rat brain at 40 mg/kg administered via oral gavage by LC-MS/MS method; format: ADME, organism-based
# [7] = Drug uptake in Sprague-Dawley rat brain at 40 mg/kg administered via oral gavage measured at 4 hrs by LC-MS/MS method; format: ADME, organism-based; settings: read-out: Drug uptake; in short: as §1
# [8] = Drug uptake in Sprague-Dawley rat brain at 40 mg/kg administered via oral gavage measured at 24 hrs by LC-MS/MS method; format: ADME, organism-based; settings: read-out: Drug uptake; in short: as §1
# [9] = Plasma concentration in Sprague-Dawley rat at 40 mg/kg administered via oral gavage measured at 0.25 hrs by LC-MS/MS method; format: ADME, organism-based; in short: as §1
# [10] = Plasma concentration in Sprague-Dawley rat at 40 mg/kg administered via oral gavage measured at 6 hrs by LC-MS/MS method; format: ADME, organism-based; in short: as §1
# [11] = Drug uptake in Sprague-Dawley rat brain at 40 mg/kg administered via oral gavage measured at 2 hrs by LC-MS/MS method; format: ADME, organism-based; settings: read-out: Drug uptake; in short: as §1
# [12] = Tmax in Sprague-Dawley rat plasma at 40 mg/kg administered via oral gavage by LC-MS/MS method; format: ADME, organism-based
# Rattus norvegicus [13] = assay: Increase in neurological function in Sprague-Dawley rat middle cerebral artery occlusion and reperfusion model assessed as decrease in forelimb falling number at 20 to 80 mg/kg administered via oral gavage as qd for 7 days measured on day 2 to 7 during compound dosing post reperfusion by grid test; format: functional, organism-based
# In short: (§2)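 Male SD rats (260–280 g) underwent MCAO with reperfusion. They were randomized to model, 80 mg/kg 3-n-butylphthalide, or compound at 20, 40 or 80 mg/kg. Rats without neurological impairment after reperfusion were excluded. Neurological deficit was scored on days 1–7 by the Zea Longa test, and forelimb falls were counted in a grid test.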
# [14] = Drug uptake in Sprague-Dawley rat brain at 40 mg/kg administered via oral gavage measured at 0.5 hrs by LC-MS/MS method; format: ADME, organism-based; settings: read-out: Drug uptake; in short: as §1
# [15] = Drug uptake in Sprague-Dawley rat brain at 40 mg/kg administered via oral gavage measured at 8 hrs by LC-MS/MS method; format: ADME, organism-based; settings: read-out: Drug uptake; in short: as §1
# PC-12 [16] = assay: Cytoprotective activity against H2O2-induced damage in rat PC12 cells assessed as cell viability at 10 uM after 24 hrs by MTT assay (reference value: 70.1 +/- 3.7%); format: functional; settings: PC-12, 24 h, read-out: Activity
# Rattus norvegicus [17] = assay: Anti-cerebral ischemia in Sprague-Dawley rat middle cerebral artery occlusion and reperfusion model assessed as decrease in brain infract volume at 20 to 40 mg/kg administered via oral gavage as qd for 7 days measured on day 7 post reperfusion by TTC staining-based assay; format: functional, organism-based
# In short: (§3)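 Male Sprague-Dawley rats (260e280 g) randomised to MCAO/R, MCAO/R + NBP 80 mg/kg, or MCAO/R + compound at 20, 40 or 80 mg/kg. Rats without neurological impairment, or dead after reperfusion at 0 h, were excluded. On day 7, rats were transcardially perfused with PBS. Brains were cut into six 2-mm sections and stained with 1.5% TTC. Infarct = right pale area/left non-ischemic area, expressed as % of the MCAO/R group.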
# Rattus norvegicus [18] = assay: Increase in neurological function in Sprague-Dawley rat middle cerebral artery occlusion and reperfusion model assessed as decrease in behavior deficit at 20 to 80 mg/kg administered via oral gavage as qd for 7 days measured on day 7 post reperfusion by Zea Longa's test; format: functional, organism-based; in short: as §2
# [19] = Plasma concentration in Sprague-Dawley rat at 40 mg/kg administered via oral gavage measured at 8 hrs by LC-MS/MS method; format: ADME, organism-based; in short: as §1
# [20] = AUC (0 to t) in Sprague-Dawley rat brain at 40 mg/kg administered via oral gavage by LC-MS/MS method; format: ADME, organism-based; settings: in vivo
# Rattus norvegicus [21] = assay: Reversal of middle cerebral artery occlusion and reperfusion-induced death in Sprague-Dawley rat assessed as survival rate at 20 mg/kg administered via oral gavage as qd for 7 days measured on day 7 post reperfusion (reference value: 50%); format: functional; settings: 168 h
# [22] = Cmax in Sprague-Dawley rat plasma at 40 mg/kg administered via oral gavage by LC-MS/MS method; format: ADME, organism-based; parameters: dose 40 mg/kg, route oral
# [23] = AUC (0 to t) in Sprague-Dawley rat plasma at 40 mg/kg administered via oral gavage by LC-MS/MS method; format: ADME, organism-based
# [24] = Plasma concentration in Sprague-Dawley rat at 40 mg/kg administered via oral gavage measured at 0.5 hrs by LC-MS/MS method; format: ADME, organism-based; in short: as §1
# [25] = Plasma concentration in Sprague-Dawley rat at 40 mg/kg administered via oral gavage measured at 4 hrs by LC-MS/MS method; format: ADME, organism-based; in short: as §1
# Cortical neurone [26] = assay: Neuroprotective activity against H2O2-induced damage in Sprague-Dawley rat primary cortical neurons assessed as cell viability at 1 uM after 24 hrs by MTT assay (reference value: 70 +/- 2.6%); format: functional; settings: read-out: Activity
# [27] = Drug uptake in Sprague-Dawley rat brain at 40 mg/kg administered via oral gavage measured at 0.25 hrs by LC-MS/MS method; format: ADME, organism-based; settings: in vivo, BLD = below limit of detection; in short: as §1
# [28] = Plasma concentration in Sprague-Dawley rat at 40 mg/kg administered via oral gavage measured at 12 hrs by LC-MS/MS method; format: ADME, organism-based; in short: as §1
# [29] = Drug uptake in Sprague-Dawley rat brain at 40 mg/kg administered via oral gavage measured at 1 hr by LC-MS/MS method; format: ADME, organism-based; settings: read-out: Drug uptake; in short: as §1
# [30] = Drug uptake in Sprague-Dawley rat brain at 40 mg/kg administered via oral gavage measured at 6 hrs by LC-MS/MS method; format: ADME, organism-based; settings: read-out: Drug uptake; in short: as §1
# PC-12 [31] = assay: Cytoprotective activity against oxygen-glucose deprivation/reoxygenation-induced damage in rat PC12 cells assessed as cell viability at 10 uM after 24 hrs by MTT assay (reference value: 70 +/- 5.1%); format: functional; settings: PC-12, 24 h, read-out: Activity
# [32] = Drug uptake in Sprague-Dawley rat brain at 40 mg/kg administered via oral gavage measured at 12 hrs by LC-MS/MS method; format: ADME, organism-based; settings: read-out: Drug uptake; in short: as §1
# [33] = Ratio of AUC (0 to t) in Sprague-Dawley rat brain to plasma at 40 mg/kg administered via oral gavage; format: ADME, organism-based; settings: read-out: Ratio AUC
# In short: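 Brain-to-plasma exposure ratio, taken as AUC(0-t) in brain tissue divided by AUC(0-t) in plasma. Male SD rats (260–280 g) received a single 40 mg/kg oral gavage dose and were sampled from 0.083 to 24 h (n = 3 per time point). Brain was homogenized in saline and quantified by LC-MS/MS.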
# [34] = Drug uptake in Sprague-Dawley rat brain at 40 mg/kg administered via oral gavage measured at 0.083 hrs by LC-MS/MS method; format: ADME, organism-based; settings: in vivo, BLD = below limit of detection; in short: as §1
# Rattus norvegicus [35] = assay: Reversal of middle cerebral artery occlusion and reperfusion-induced death in Sprague-Dawley rat assessed as survival rate at 40 mg/kg administered via oral gavage as qd for 7 days measured on day 7 post reperfusion (reference value: 50%); format: functional; settings: 168 h
# Cortical neurone [36] = assay: Neuroprotective activity against H2O2-induced damage in Sprague-Dawley rat primary cortical neurons assessed as cell viability at 10 uM after 24 hrs by MTT assay (reference value: 70 +/- 2.6%); format: functional; settings: read-out: Activity
# [37] = Plasma concentration in Sprague-Dawley rat at 40 mg/kg administered via oral gavage measured at 2 hrs by LC-MS/MS method; format: ADME, organism-based; in short: as §1
# [38] = Antioxidant activity assessed as free radical scavenging activity at 25 mg/ml by ESR method; format: functional
# In short: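 ESR spin-trapping was done at room temperature. 50 mmol/L TEMP and 25 mg/mL compound were mixed in DMSO and exposed to UVA light for 1 min before recording. Settings were 10 mW microwave power, 1 G field modulation and 150 G scan width.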
# [39] = Plasma concentration in Sprague-Dawley rat at 40 mg/kg administered via oral gavage measured at 0.083 hrs by LC-MS/MS method; format: ADME, organism-based; settings: in vivo, BLD = below limit of detection; in short: as §1
# Rattus norvegicus [40] = assay: Reversal of middle cerebral artery occlusion and reperfusion-induced decrease in body weight in Sprague-Dawley rat assessed as body weight at 80 mg/kg administered via oral gavage as qd for 7 days measured on day 7 post reperfusion (reference value: 82%); format: functional; parameters: scale not given: the % may be the effect or the level left
# Rattus norvegicus [41] = assay: Increase in neurological function in Sprague-Dawley rat middle cerebral artery occlusion and reperfusion model assessed as decrease in behavior deficit at 80 mg/kg administered via oral gavage as qd for 7 days measured on day 7 post reperfusion by Zea Longa's test; format: functional, organism-based; in short: as §2
# Rattus norvegicus [42] = assay: Anti-cerebral ischemia in Sprague-Dawley rat middle cerebral artery occlusion and reperfusion model assessed as decrease in brain infract volume at 80 mg/kg administered via oral gavage as qd for 7 days measured on day 7 post reperfusion by TTC staining-based assay; format: functional, organism-based; in short: as §3
# Cortical neurone [43] = assay: Neuroprotective activity against H2O2-induced damage in Sprague-Dawley rat primary cortical neurons assessed as cell viability at 50 uM after 24 hrs by MTT assay (reference value: 70 +/- 2.6%); format: functional; settings: read-out: Activity
smiles,measurement,setting,value
Cc1cc2c([nH]c3ccc(C(C)(C)C)cc32)c2c1OC(C)(C)C=C2,concentration at 24 h,[1],19.6 ng/mL
same,concentration at 1 h,[2],324 ng/mL
same,Activity,Rattus norvegicus [3],inactive
same,Activity,Rattus norvegicus [4],94.7%
same,Cmax,[5],5890 ng/g
same,Tmax,[6],8 h
same,concentration at 4 h,[7],3080 ng/g
same,concentration at 24 h,[8],472 ng/g
same,concentration at 0.25 h,[9],264 ng/mL
same,concentration at 6 h,[10],1510 ng/mL
same,concentration at 2 h,[11],1160 ng/g
same,Tmax,[12],6 h
same,Activity,Rattus norvegicus [13],Active
same,concentration at 0.5 h,[14],38.5 ng/g
same,concentration at 8 h,[15],5890 ng/g
same,viability at 10 µM,PC-12 [16],96.8%
same,Activity,Rattus norvegicus [17],Active
same,Activity,Rattus norvegicus [18],Active
same,concentration at 8 h,[19],1140 ng/mL
same,AUCt,[20],80618 ng·h/g
same,survival at 20 mg/kg,Rattus norvegicus [21],81.3%
same,Cmax,[22],1510 ng/mL
same,AUC(0-t),[23],18800 ng·h/mL
same,concentration at 0.5 h,[24],157 ng/mL
same,concentration at 4 h,[25],1110 ng/mL
same,viability at 1 µM,Cortical neurone [26],97.6%
same,Drug uptake,[27],Bld
same,concentration at 12 h,[28],1040 ng/mL
same,concentration at 1 h,[29],129 ng/g
same,concentration at 6 h,[30],4720 ng/g
same,viability at 10 µM,PC-12 [31],96.1%
same,concentration at 12 h,[32],5330 ng/g
same,Kp,[33],4.3
same,Drug uptake,[34],Bld
same,survival at 40 mg/kg,Rattus norvegicus [35],62.5%
same,viability at 10 µM,Cortical neurone [36],119%
same,concentration at 2 h,[37],871 ng/mL
same,Activity,[38],Active
same,Cp,[39],Bld
CCCCC1OC(=O)c2ccccc21 (stereo not drawn) [RAC-3-N-BUTYLPHTHALIDE],survival at 80 mg/kg,Rattus norvegicus [3]; 168 h,68.8%
same,Activity,Rattus norvegicus [40],87.6%
same,Activity,Rattus norvegicus [41],Active
same,Activity,Rattus norvegicus [42],Active
COc1ccc2[nH]c3c4c(c(C=O)cc3c2c1)OC(C)(C)C=C4 [CLAULANSINE F],viability at 10 µM,PC-12 [16],87.7%
same,viability at 10 µM,PC-12 [31],93.1%
COc1ccc2c(c1)c1cc(C=O)c3c(c1n2C)C=CC(C)(C)O3,viability at 10 µM,PC-12 [16],93.8%
same,viability at 10 µM,PC-12 [31],94.4%
CC1=NN(c2ccccc2)C(=O)C1 [EDARAVONE],viability at 10 µM,Cortical neurone [36],85.2%
same,viability at 50 µM,Cortical neurone [43],86.7%
same,Activity,[38],Active
